According to paper PMC2854536 (Clinical cancer research : an official journal of the …, 2009):

What was measured:
endothelial cells = assay: Cytotoxicity in a 4-hour assay; type: cell-based, Human; details: P14 at concentrations above 10 nM, data not shown
[1] = test system: bFGF/VEGF-induced angiogenesis; assay: Directed In Vivo Angiogenesis Assay; design: species or system nude mice
Method in brief: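 Angioreactors filled with basement membrane extract holding bFGF/VEGF mix plus test peptide, or peptide alone, implanted subcutaneously in both flanks of nude mice, four per animal. PEDF 20 nM and 34-mer 100 nM served as controls. Recovered cells were FITC-lectin labelled and fluorescence read as relative EC invasion. Three independent experiments, normalised to negative control, averaged.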

[2] = test system: bFGF-induced angiogenesis; assay: Matrigel plug assay; type: in vivo, nude mice; details: Matrigel plug with bFGF (Fig. 3C bottom)
CD95 = assay: Immunohistochemistry of Matrigel plug vasculature, CD95; type: in vivo, nude mice; details: Matrigel plugs with bFGF (Fig. 6A)
HMVEC cells = assay: Endothelial cell apoptosis, TUNEL assay; type: cell-based, Human; details: overnight, 0.2% FBS, no bFGF, PEDF 10 nM, 34-mer 100 nM (Fig. 2C)
Method in brief: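 Confluent HMVECs (passages 6–9) on coverslips were treated overnight with test peptide in MCDB131 with 0.2% FBS, with or without bFGF 20 ng/ml. PEDF 10 nM and 34-mer 100 nM were controls. TUNEL staining with propidium iodide counterstain. In 3–5 10X fields, TUNEL-positive and total PI-positive cells were counted to give % apoptotic cells.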

P14: PEDF-derived peptide, residues 43–57 of PEDF molecule, acetylated at the N-terminus and amidated at the C-terminus (Ac-EDPFFKVPVNKLAAA-NH2; UniProt P36955 43-57, looked up, fragment)
cytotoxicity (endothelial cells): slightly cytotoxic
angiogenic activity of the peptide alone ([1]; DIVAA, without bFGF/VEGF, P<0.05): pro-angiogenic

34-mer: PEDF anti-angiogenic N-terminal surface epitope, amino acid residues 24–57; parental peptide (SPPEEGSPDPDSTGALVEEEDPFFKVPVNKLAAA; UniProt P36955 24-57, looked up, fragment)
EC apoptosis by in situ TUNEL [2]: induced significant levels of EC apoptosis
CD95 staining of microvessels (CD95): majority of the microvessels stained positive

P23: PEDF-derived peptide, residues 34–57, acetylated at the N-terminus and amidated at the C-terminus (Ac-DSTGALVEEEDPFFKVPVNKLAAA-NH2; UniProt P36955 34-57, looked up, fragment)
cytotoxicity (endothelial cells): no cytotoxic activity

B1: PEDF: Pigment epithelial-derived factor, native protein, a potent angiogenesis inhibitor (protein, UniProt P36955 20-418, looked up)
Pigment epithelium-derived …: QNPASPPEEGSPDPDSTGALVEEEDPFFKVPVNKLAAAVSNFGYDLYRVRSSTSPTTNVLLSPLSVATALSALSLGAEQRTESIIHRALYYDLISSPDIHGTYKELLDTVTAPQKNLKSASRIVFEKKLRIKSSFVAPLEKSYGTRPRVLTGNPRLDLQEINNWVQAQMKGKLARSTKEIPDEISILLLGVAHFKGQWVTKFDSRKTSLEDFYLDEERTVRVPMMSDPKAVLRYGLDSDLSCKIAQLPLTGSMSIIFFLPLKVTQNLTLIEESLTSEFIHDIDRELKTVQAVLTVPKLKLSYEGEVTKSLQEMKLQSLFDSPDFSKITGKPIKLTQVEHRAGFEWNEDGAGTTPSPGLQPAHLTFPLDYHLNQPFIFVLRDTDTGALLFIGKILDPRGP
effect on stress-induced apoptosis in low serum (HMVEC cells): no effect
level of vascularization reached ([1]; DIVAA with bFGF/VEGF mix, P=0.006 (PEDF) and 0.01 (P18)): to the level of BME
